Results as given in ChEMBL document CHEMBL4613263, “Optimization of Tetrahydroindazoles as Inhibitors of Human Dihydroorotate Dehydrogenase and Evaluation of Their Activity and In Vitro Metabolic Stability” (J Med Chem, 2020).
Values after ≈ are worked out from the molar mass of the structure shown. Active and inactive are the calls of the source. The rule behind the calls is not given here.

Tests used:
Homo sapiens [1] = species on record: Homo sapiens; assay: Antiproliferative activity against human ARN8 cells assessed as reduction in cell viability at 0.005 to 10 uM incubated for 72 hrs in presence of 100 uM […], uridine by SRB assay; format: functional, cell-based
[2] = Antiproliferative activity against human ARN8 cells assessed as reduction in cell viability incubated for 72 hrs by SRB assay; format: functional, cell-based
[3] = Cytotoxicity against human HNDF cells assessed as reduction in cell viability incubated for 72 hrs by SRB assay; format: cell-based
Summary of the method: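 Human normal dermal fibroblasts seeded at 15×10^2 per well and left 24 h, then exposed to compound for 72 h with 0.1% DMSO final. Cells fixed with TCA at 4 °C for 1 h, stained with SRB, solubilized in 10 mM Tris and read at 490 nm. Values normalized to DMSO control. Tabulated means come only from experiments where IC50 fell below 10 000 nM.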

[4] = Kinetic aqueous solubility of compound in Prima HT solution at pH 7.4 incubated for 4 hrs by UV-spectrophotometry; format: physicochemical; conditions: read-out: Kinetic_solubility
Summary of the method: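 20 mM DMSO stocks diluted 100× into Prima HT buffer at pH 7.4 and shaken 4 h at rt. Samples filtered through 0.22 µm, mixed 1:1 with isopropanol and scanned by UV from 190–400 nm against stock reference standards.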

[5] = Drug metabolism in CD-1 mouse liver microsomes assessed as hydroxylation-mediated M2 metabolite with m/z as 397.1 formation by measuring retention time at 10 uM incubated for 60 mins by LC-MS/MS analysis; format: ADME, Microsome; conditions: 1 h
Summary of the method: (§1)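 10 µM compound in 100 mM phosphate pH 7.4 with pooled female CD-1 mouse liver microsomes and NADPH, at 37 °C for 0, 10, 20, 40 and 60 min. Stopped with equal-volume cold acetonitrile, then centrifuged, dried and reconstituted. Metabolites and parent resolved on C18 UHPLC with ion-trap MS. Each peak reported as % of total (metabolite + parent) area.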

[6] = Drug metabolism in CD-1 mouse liver microsomes assessed as hydroxylation-mediated M1 metabolite with m/z as 397.1 formation by measuring retention time at 10 uM incubated for 60 mins by LC-MS/MS analysis; format: ADME, Microsome; conditions: 1 h; summary of the method: as §1
[7] = biological target: T1, Dihydroorotate dehydrogenase (quinone), mitochondrial (Homo sapiens, UniProt Q02127); assay: Inhibition of DHODH in human ARN8 cells assessed as activation of p53-dependent transcription at 0.05 to 10 uM incubated for 16 hrs by CPRG assay; format: cell-based
T1 sequence (Q02127 whole entry): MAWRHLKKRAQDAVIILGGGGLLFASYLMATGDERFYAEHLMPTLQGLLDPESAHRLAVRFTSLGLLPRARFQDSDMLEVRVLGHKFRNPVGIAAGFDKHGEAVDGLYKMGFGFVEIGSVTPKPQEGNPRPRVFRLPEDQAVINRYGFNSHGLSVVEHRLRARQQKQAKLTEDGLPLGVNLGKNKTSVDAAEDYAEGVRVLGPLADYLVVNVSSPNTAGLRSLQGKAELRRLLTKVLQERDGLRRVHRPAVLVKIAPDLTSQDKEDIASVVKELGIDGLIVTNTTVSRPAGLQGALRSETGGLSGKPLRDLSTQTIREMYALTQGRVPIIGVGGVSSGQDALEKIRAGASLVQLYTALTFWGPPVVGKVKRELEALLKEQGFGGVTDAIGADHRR
Summary of the method: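 ARN8 cells carrying the RGCΔFos-LacZ p53 reporter seeded at 2×10^4 per well and left 24 h, then treated 16 h (0.1% DMSO final, ±100 µM uridine). Cells washed, lysed and frozen at −20 °C for at least 2 h. β-galactosidase measured with CPRG substrate at pH 7.5, read at 590 nm after 24 h. Result is fold change vs DMSO; mean ± SD of three technical replicates.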

[8] = Metabolic stability in human liver microsomes assessed as half life at 1 uM incubated for 60 mins by LC-MS/MS analysis; format: ADME, Microsome; conditions: for half-life at 1 µM: liver microsomes
Summary of the method: (§2)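 Compound at 1 µM with 1.0 mg/mL human or mouse liver microsomes in 50 mM potassium phosphate pH 7.4, preincubated 5 min at 37 °C. Started with 1 mM NADPH (or blank buffer). Quenched with cold acetonitrile containing glipizide at 0, 5, 15, 30, 60 min. Parent loss tracked by LC-MS/MS in MRM mode; t½ = 0.693/k from slope of peak-area ratio versus time.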

[9] = Drug metabolism in CD-1 mouse liver microsomes assessed as disappearance of parent compound by measuring parent compound retention time at 10 uM incubated for 60 mins by LC-MS/MS analysis; format: ADME, Microsome; conditions: 1 h; summary of the method: as §1
[10] = Metabolic stability in CD-1 mouse liver microsomes assessed as half life at 1 uM incubated for 60 mins by LC-MS/MS analysis; format: ADME, Microsome; conditions: for half-life at 1 µM: CD-1, mouse, liver microsomes; summary of the method: as §2
[11] = biological target: T1, Dihydroorotate dehydrogenase (quinone), mitochondrial; assay: Inhibition of recombinant human DHODH using dihydroorotic acid as substrate measured for 68 mins by DCIP based colorimetric assay
Homo sapiens [12] = species on record: Homo sapiens; assay: Antiproliferative activity against human ARN8 cells assessed as reduction in cell viability incubated with compound at higher concentration for 72 hrs in presence of 100 uM […], uridine by SRB assay; format: functional, cell-based
[13] = Cytotoxicity against human HNDF cells assessed as reduction in cell viability incubated for 72 hrs in presence of 100 uM […], uridine by SRB assay; format: cell-based
Summary of the method: (§3)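 Normal dermal fibroblasts seeded at 15×10^2 per well and left 24 h, then treated 72 h in medium with 0.1% DMSO final plus 100 µM uridine. Fixed with TCA, stained with 0.4% SRB, dye dissolved in Tris and read at 490 nm. Growth/viability given as % of DMSO control; mean ± SD of three technical replicates.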

[14] = Cytotoxicity against human HNDF cells assessed as reduction in cell viability incubated with compound at higher concentration for 72 hrs in presence of 100 uM […], uridine by SRB assay; format: cell-based; summary of the method: as §3
[15] = biological target: DNA topoisomerase 2-alpha (Homo sapiens) (UniProt P11388); conditions: 20 uM
Chain of DNA topoisomerase 2-alpha (Homo sapiens) (P11388 whole entry, the tested form may be a part): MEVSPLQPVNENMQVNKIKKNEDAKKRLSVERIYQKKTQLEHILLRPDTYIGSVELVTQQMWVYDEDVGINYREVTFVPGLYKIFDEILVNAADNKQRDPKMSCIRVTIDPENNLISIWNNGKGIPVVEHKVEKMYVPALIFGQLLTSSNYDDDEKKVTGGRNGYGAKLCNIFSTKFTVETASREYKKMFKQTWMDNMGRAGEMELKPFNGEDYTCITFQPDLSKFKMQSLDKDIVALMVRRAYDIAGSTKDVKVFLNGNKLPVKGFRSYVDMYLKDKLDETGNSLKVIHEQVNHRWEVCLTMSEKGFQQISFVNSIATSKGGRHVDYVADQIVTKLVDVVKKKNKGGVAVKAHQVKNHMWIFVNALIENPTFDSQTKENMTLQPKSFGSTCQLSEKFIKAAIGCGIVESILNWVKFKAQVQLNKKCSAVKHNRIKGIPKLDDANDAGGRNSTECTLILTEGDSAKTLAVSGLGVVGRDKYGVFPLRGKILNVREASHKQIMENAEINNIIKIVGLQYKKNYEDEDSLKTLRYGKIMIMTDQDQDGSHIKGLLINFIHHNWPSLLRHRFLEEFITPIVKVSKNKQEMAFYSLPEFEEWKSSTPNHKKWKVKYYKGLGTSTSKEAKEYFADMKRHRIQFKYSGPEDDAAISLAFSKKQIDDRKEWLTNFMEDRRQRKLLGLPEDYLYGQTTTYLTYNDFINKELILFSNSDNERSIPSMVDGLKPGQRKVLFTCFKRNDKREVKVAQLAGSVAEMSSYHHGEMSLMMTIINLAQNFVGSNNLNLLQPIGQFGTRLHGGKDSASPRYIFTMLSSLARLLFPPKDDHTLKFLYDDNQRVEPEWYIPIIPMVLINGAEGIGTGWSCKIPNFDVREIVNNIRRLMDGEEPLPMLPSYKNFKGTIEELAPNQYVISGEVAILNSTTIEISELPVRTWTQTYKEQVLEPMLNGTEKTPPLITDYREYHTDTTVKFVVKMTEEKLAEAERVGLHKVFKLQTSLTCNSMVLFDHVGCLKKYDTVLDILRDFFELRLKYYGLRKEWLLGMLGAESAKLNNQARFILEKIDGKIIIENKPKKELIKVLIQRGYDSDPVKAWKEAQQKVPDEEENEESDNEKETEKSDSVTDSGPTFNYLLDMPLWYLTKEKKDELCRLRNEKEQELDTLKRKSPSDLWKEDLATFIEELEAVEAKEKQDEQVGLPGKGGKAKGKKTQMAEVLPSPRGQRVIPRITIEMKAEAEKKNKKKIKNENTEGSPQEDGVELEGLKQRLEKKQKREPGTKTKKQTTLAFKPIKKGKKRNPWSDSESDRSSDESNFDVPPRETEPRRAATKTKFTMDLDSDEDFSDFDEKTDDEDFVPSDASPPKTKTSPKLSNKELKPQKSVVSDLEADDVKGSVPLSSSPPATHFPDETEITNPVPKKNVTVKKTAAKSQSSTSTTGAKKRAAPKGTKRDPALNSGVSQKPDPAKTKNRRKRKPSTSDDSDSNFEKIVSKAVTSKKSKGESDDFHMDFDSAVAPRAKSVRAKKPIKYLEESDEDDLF

[16] = biological target: DNA topoisomerase 2-alpha (Homo sapiens) (UniProt P11388); conditions: 20 uM; remark: listed apart in the source
[17] = biological target: DNA topoisomerase 2-alpha (Homo sapiens) (UniProt P11388); conditions: 20 uM; remark: listed apart in the source
[18] = biological target: DNA topoisomerase 2-alpha (Homo sapiens) (UniProt P11388); conditions: 20 uM; remark: listed apart in the source
[19] = biological target: T1, Dihydroorotate dehydrogenase (quinone), mitochondrial; assay: Inhibition of DHOH in human ARN8 cells assessed as gammaH2AX level at 20 uM incubated for 1 hr in presence of pan-caspase inhibitor, Z-VAD-FMK by Western blot analysis; format: cell-based
Summary of the method: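 ARN8 cells treated 24 h at 20 nM, with 20 µM Z-VAD-FMK or vehicle added 4.5 h before harvest. Etoposide arm was 20 µM for 1 h alongside Z-VAD-FMK. Lysates normalized for protein and analysed by western blot for p53, p-Ser15 p53, γ-H2AX, H2AX and cleaved PARP (85 kDa) against stain-free total-protein loading.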

[20] = biological target: DNA topoisomerase 2-alpha (Homo sapiens) (UniProt P11388); conditions: 20 uM; remark: listed apart in the source
[21] = biological target: DNA topoisomerase 2-alpha (Homo sapiens) (UniProt P11388); conditions: 20 uM; remark: listed apart in the source
[22] = biological target: T1, Dihydroorotate dehydrogenase (quinone), mitochondrial; assay: Inhibition of recombinant human N-terminal His-tagged DHODH (31 to 395 residues) expressed in Escherichia coli expression system using dihydroorotic acid as substrate by DCIP assay
[23] = Homo sapiens, ARN8, 72 h, read-out: IC50
[24] = Homo sapiens, 72 h, read-out: IC50

O=C(N[C@@H]1CCCc2c1cnn2-c1ccccc1F)c1noc2c1CCCC2
Activity (Homo sapiens [1]): inactive | IC50 [2, 23]: 80 nM | IC50 [3, 24]: 10000 nM

Cc1ccc(F)c(-n2ncc3c2CCC[C@H]3NC(=O)c2onc3c2CCCC3)c1
IC50 [2, 23]: 200 nM | IC50 [3, 24]: 6700 nM

O=C(N[C@@H]1CCCc2c1cnn2-c1ccccc1F)c1onc2c1CCCC2
solubility kinetic at 4 h [4]: 15 µM (≈ 5.71 µg/mL) | Retention_time [5]: 4.3 min | Retention_time [6]: 4.1 min | inhibition [7]: Active | half-life at 1 µM [8]: 85 min | Retention_time [9]: 5.3 min | half-life at 1 µM [10]: 8 min | IC50 [2, 23]: 160 nM | IC50 [3, 24]: > 10000 nM

COC(=O)c1ccc(C(=O)NC2CCCc3c2cnn3-c2ccccc2F)nc1 (racemic)
IC50 [11]: > 10000 nM

O=C(NC1CCCc2c1cnn2-c1ccccc1F)c1ccccc1 (racemic)
IC50 [2]: Not Active | IC50 [3]: Not Active

O=C(N[C@@H]1CCCc2c1cnn2-c1ccccc1F)c1ncccn1
IC50 [2]: Not Active | IC50 [3]: Not Active

Cc1ccccc1-n1ncc2c1CCCC2NC(=O)c1noc2c1CCCC2 (racemic)
Activity (Homo sapiens [1]): inactive | inhibition (Homo sapiens [12]): Active | IC50 [2, 23]: 15 nM | IC50 [3, 24]: 8600 nM | Activity [13]: Toxic | Activity [14]: Non-Toxic

COc1cc([C@@H]2c3cc4c(cc3[C@@H](O[C@@H]3O[C@@H]5CO[C@@H](C)O[C@H]5[C@H](O)[C@H]3O)[C@H]3COC(=O)[C@H]23)OCO4)cc(OC)c1O
inhibition [15]: Active | inhibition [16]: Active | inhibition [17]: Active | inhibition [18]: Active | inhibition [19]: Active | inhibition [20]: Active | inhibition [21]: Active

O=C(N[C@H]1CCCc2c1cnn2-c1ccccc1F)c1noc2c1CCCC2
IC50 [2]: Not Active | IC50 [3]: Not Active

O=C(NC1CCCc2c1cnn2-c1ccccc1F)c1ccccn1 (racemic)
IC50 [2, 23]: 5400 nM | IC50 [3, 24]: > 10000 nM

Cc1ccccc1-n1ncc2c1CCC[C@H]2NC(=O)c1noc2c1CCCC2
solubility kinetic at 4 h [4]: 10 µM (≈ 3.76 µg/mL) | inhibition (Homo sapiens [12]): Active | half-life at 1 µM [8]: 23 min | half-life at 1 µM [10]: 6 min | IC50 [2, 23]: 14 nM | IC50 [3, 24]: > 10000 nM | Activity [14]: Non-Toxic

O=C(N[C@H]1CCCc2c1cnn2-c1ccccc1F)c1ccccn1
IC50 [2]: Not Active | IC50 [3]: Not Active

O=C(N[C@@H]1CCCc2c1cnn2-c1ccccc1F)c1cc(C(F)(F)F)ccn1
Activity (Homo sapiens [1]): inactive | solubility kinetic at 4 h [4]: < 5 µM | Stability ([8]; microsomes, 1 h, 1 µM): Stable | half-life at 1 µM [10]: 54 min | IC50 [2, 23]: 110 nM | IC50 [3, 24]: > 10000 nM | Activity [13]: Toxic

O=C(NC1CCCc2c1cnn2-c1ccccc1F)c1onc2c1CCCC2 (racemic)
IC50 [2, 23]: 220 nM | IC50 [3, 24]: 8900 nM

O=C(N[C@@H]1CCCc2c1cnn2-c1ccccc1F)c1ncc2ccccn12
IC50 [2, 23]: 38 nM | IC50 [3, 24]: 9400 nM

O=C(NC1CCCc2c1cnn2-c1ccccc1)c1noc2c1CCCC2 (racemic)
IC50 [2, 23]: 430 nM | IC50 [3, 24]: 7000 nM

Cc1ccnc(C(=O)N[C@@H]2CCCc3c2cnn3-c2ccccc2C)c1
Activity (Homo sapiens [1]): inactive | solubility kinetic at 4 h [4]: 110 µM (≈ 38.1 µg/mL) | half-life at 1 µM [8]: > 60 min | half-life at 1 µM [10]: 10 min | IC50 [2, 23]: 62 nM | IC50 [3, 24]: > 10000 nM | Activity [13]: Toxic

O=C(N[C@H]1CCCc2c1cnn2-c1ccccc1F)c1onc2c1CCCC2
inhibition [7]: inactive | IC50 [22]: 6500 nM | IC50 [2]: Not Active | IC50 [3]: Not Active

Cc1cccc(-n2ncc3c2CCCC3NC(=O)c2noc3c2CCCC3)c1C (racemic)
Activity (Homo sapiens [1]): inactive | inhibition (Homo sapiens [12]): Active | IC50 [2, 23]: 23 nM | IC50 [3, 24]: 7700 nM | Activity [13]: Toxic | Activity [14]: Non-Toxic

Cc1cccc(-n2ncc3c2CCCC3NC(=O)c2noc3c2CCCC3)c1 (racemic)
IC50 [2, 23]: 170 nM | IC50 [3, 24]: 8000 nM

Cc1c(-c2ccc(-c3ccccc3F)cc2)nc2ccc(F)cc2c1C(=O)O [BREQUINAR]
solubility kinetic at 4 h [4]: 110 µM (≈ 41.3 µg/mL) | half-life at 1 µM [8]: > 60 min | Stability ([10]; mouse, microsomes, 1 h, 1 µM): Stable | IC50 [2, 23]: 400 nM | IC50 [3, 24]: > 10000 nM

O=C(N[C@@H]1CCCc2c1cnn2-c1ccccc1F)c1ccccn1
half-life at 1 µM [8]: > 60 min | half-life at 1 µM [10]: 1 min | IC50 [2, 23]: 930 nM | IC50 [3, 24]: > 10000 nM

Cc1ccccc1-n1ncc2c1CCC[C@H]2NC(=O)c1onc2c1CCCC2
IC50 [2, 23]: 73 nM | IC50 [3, 24]: > 10000 nM
